In ChEMBL document CHEMBL4422614 (Eur J Med Chem, 2019):
Active and inactive are the calls of the source. The calls are words filed in the database; no cut-off is given here.

Assays:
[1] = Antioxidant activity assessed as trolox equivalent of AAPH-induced radical scavenging activity at 10 to 20 uM preincubated for 10 mins followed by AAPH addition measured every minute for 120 mins by ORAC fluorescein assay; type: functional
How it was run: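 ORAC values are expressed as trolox equivalents, mean ± SD of three independent experiments.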

[2] = Metal chelating activity assessed as inhibition of Cu2+-induced amyloid beta (1 to 42 residues) aggregation at 25 uM after 24 hrs by thioflavin-T fluorescence assay (reference value: 156%); design: scale not given: the % may be the effect or the level left
How it was run: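 Aβ1-42 was incubated with Cu(II) (CuSO4) with or without compound, and thioflavin T fluorescence was read. The Aβ-alone signal was set as 100%. Mean ± SD of three independent experiments.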

[3] = biological target: 3',5'-cyclic-AMP phosphodiesterase 4D (Homo sapiens, UniProt Q08499); assay: Inhibition of human PDE4D2 (86 to 413 residues) catalytic domain using [3H]-cAMP as substrate after 15 mins by liquid scintillation counting method
[4] = system: SH-SY5Y; assay: Cytotoxicity against human SH-SY5Y cells assessed as effect on cell viability at 10 uM after 24 hrs by MTT assay; type: cell-based
How it was run: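 SH-SY5Y viability was measured by MTT after exposure to compounds at 10 µM. Results are percent of vehicle control from three independent experiments.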

[5] = in vitro; settings: PAMPA
[6] = system: Mus musculus; assay: Cognition enhancement activity in amyloid beta (25 to 35 residues) induced C57BL/6J mouse model of Alzheimer's disease assessed as swimming time in effective region at 4 mg/kg/day, ig administered for 26 consecutive days by Morris water maze test (4.3 +/- 1.3 sec); type: functional
How it was run: (§1)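 Mice were randomized into 7 groups. All except sham got an ICV injection of Aβ25-35 (3 nmol); sham got the same volume of saline ICV. Dosing was intragastric daily for 26 days, with 0.5% CMC-Na as vehicle for sham and model. Body weight, diarrhea and emesis-like behavior were monitored.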

[7] = system: Mus musculus; assay: Neuroprotection in amyloid beta (25 to 35 residues) induced C57BL/6J mouse model of Alzheimer's disease assessed as reduction in ratio of apoptotic neuron in CA3 hippocampus region at 4 mg/kg/day, ig administered for 26 consecutive days by hematoxylin and eosin staining-based light microscopic analysis (reference value: 80.2 +/- 8.6%); type: ADME, organism-based; design: scale not given: the % may be the effect or the level left; settings: in vivo, po
How it was run: (§2)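 Hippocampal CA1, CA3 and DG neurons were stained with H&E after the Aβ25-35 ICV model and 26-day intragastric dosing. Denatured cell index = denatured cells/total cells, n = 5. Values are mean ± SD, two-way ANOVA versus model.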

[8] = system: Mus musculus; assay: Neuroprotection in amyloid beta (25 to 35 residues) induced C57BL/6J mouse model of Alzheimer's disease assessed as reduction in ratio of apoptotic neuron in DG hippocampus region at 4 mg/kg/day, ig administered for 26 consecutive days by hematoxylin and eosin staining-based light microscopic analysis (reference value: 55.8 +/- 7.2%); type: ADME, organism-based; design: scale not given: the % may be the effect or the level left; settings: in vivo, po; how it was run: as §2
[9] = system: Mus musculus; assay: Cognition enhancement activity in amyloid beta (25 to 35 residues) induced C57BL/6J mouse model of Alzheimer's disease assessed as swimming speed at 30 mg/kg/day, ig administered for 26 consecutive days by Morris water maze test (reference value: 15.6 +/- 2.4 cm/sec); type: functional; how it was run: as §1
[10] = system: Mus musculus; assay: Cognition enhancement activity in amyloid beta (25 to 35 residues) induced C57BL/6J mouse model of Alzheimer's disease assessed as swimming path length in virtual platform at 4 mg/kg/day, ig administered for 26 consecutive days by Morris water maze test (10.2 +/- 3.2 cm); type: functional; how it was run: as §1
[11] = system: Mus musculus; assay: Cognition enhancement activity in amyloid beta (25 to 35 residues) induced C57BL/6J mouse model of Alzheimer's disease assessed as decrease in escape latancy at 4 mg/kg/day, ig administered for 26 consecutive days by Morris water maze test; type: functional, organism-based; how it was run: as §1
[12] = system: Mus musculus; assay: Neuroprotection in amyloid beta (25 to 35 residues) induced C57BL/6J mouse model of Alzheimer's disease assessed as reduction in ratio of apoptotic neuron in CA1 hippocampus region at 4 mg/kg/day, ig administered for 26 consecutive days by hematoxylin and eosin staining-based light microscopic analysis (reference value: 40.6 +/- 12.5%); type: ADME, organism-based; design: scale not given: the % may be the effect or the level left; settings: in vivo, po; how it was run: as §2
[13] = system: Mus musculus; assay: Cognition enhancement activity in amyloid beta (25 to 35 residues) induced C57BL/6J mouse model of Alzheimer's disease assessed as swimming time in effective region at 30 mg/kg/day, ig administered for 26 consecutive days by Morris water maze test (4.3 +/- 1.3 sec); type: functional; how it was run: as §1
[14] = system: Mus musculus; assay: Neuroprotection in amyloid beta (25 to 35 residues) induced C57BL/6J mouse model of Alzheimer's disease assessed as reduction in ratio of apoptotic neuron in DG hippocampus region at 30 mg/kg/day, ig administered for 26 consecutive days by hematoxylin and eosin staining-based light microscopic analysis (reference value: 55.8 +/- 7.2%); type: ADME, organism-based; design: scale not given: the % may be the effect or the level left; settings: in vivo, po; how it was run: as §2
[15] = system: Mus musculus; assay: Neuroprotection in amyloid beta (25 to 35 residues) induced C57BL/6J mouse model of Alzheimer's disease assessed as reduction in ratio of apoptotic neuron in CA3 hippocampus region at 30 mg/kg/day, ig administered for 26 consecutive days by hematoxylin and eosin staining-based light microscopic analysis (reference value: 80.2 +/- 8.6%); type: ADME, organism-based; design: scale not given: the % may be the effect or the level left; settings: in vivo, po; how it was run: as §2
[16] = system: Mus musculus; assay: Cognition enhancement activity in amyloid beta (25 to 35 residues) induced C57BL/6J mouse model of Alzheimer's disease assessed as swimming speed at 4 mg/kg/day, ig administered for 26 consecutive days by Morris water maze test (reference value: 15.6 +/- 2.4 cm/sec); type: functional; how it was run: as §1
[17] = Drug metabolism in Sprague-Dawley rat liver microsomes assessed as metabolic rate up to 180 mins in presence of NADPH by UV-based LC-MS/MS analysis; type: ADME, Microsome; settings: 3 h
[18] = system: Mus musculus; assay: Cognition enhancement activity in amyloid beta (25 to 35 residues) induced C57BL/6J mouse model of Alzheimer's disease assessed as swimming path length in virtual platform at 30 mg/kg/day, ig administered for 26 consecutive days by Morris water maze test (10.2 +/- 3.2 cm); type: functional; how it was run: as §1
[19] = system: Mus musculus; assay: Neuroprotection in C57BL/6J mouse model of amyloid beta (25 to 35 residues) induced Alzheimer's disease assessed as reduction in ratio of apoptotic neuron in CA1 hippocampus region at 30 mg/kg/day, ig administered for 26 consecutive days by hematoxylin and eosin staining-based light microscopic analysis (reference value: 40.6 +/- 12.5%); type: ADME, organism-based; design: scale not given: the % may be the effect or the level left; settings: in vivo, po; how it was run: as §2
[20] = in vitro; settings: Sprague-Dawley, rat
[21] = Metal chelating activity assessed as inhibition of Cu(II)-induced amyloid beta (1 to 42 residues) aggregation at 25 uM after 24 hrs by thioflavin-T fluorescence assay (reference value: 156%); design: scale not given: the % may be the effect or the level left
How it was run: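 Aβ1-42 was incubated with CuSO4 with or without compound, and thioflavin T fluorescence was read. Fluorescence is given as percent of Aβ alone, as mean ± SD of three independent experiments.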

[22] = system: Mus musculus; assay: Cognition enhancement activity in amyloid beta (25 to 35 residues) induced C57BL/6J mouse model of Alzheimer's disease assessed as decrease in escape latancy at 30 mg/kg/day, ig administered for 26 consecutive days by Morris water maze test; type: functional, organism-based; how it was run: as §1
[23] = Metal chelating activity assessed as inhibition of Cu(II)-induced amyloid beta (1 to 42 residues) aggregation at 25 uM after 24 hrs by TEM assay
How it was run: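 Samples were prepared as for the ThT assay. 10 µL aliquots were applied to carbon-coated copper grids for 2 min, then stained with 3% phosphotungstic acid for 2 min and imaged by transmission electron microscopy.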

Chain of 3',5'-cyclic-AMP phosphodiesterase 4D (Q08499 whole entry, the tested form may be a part): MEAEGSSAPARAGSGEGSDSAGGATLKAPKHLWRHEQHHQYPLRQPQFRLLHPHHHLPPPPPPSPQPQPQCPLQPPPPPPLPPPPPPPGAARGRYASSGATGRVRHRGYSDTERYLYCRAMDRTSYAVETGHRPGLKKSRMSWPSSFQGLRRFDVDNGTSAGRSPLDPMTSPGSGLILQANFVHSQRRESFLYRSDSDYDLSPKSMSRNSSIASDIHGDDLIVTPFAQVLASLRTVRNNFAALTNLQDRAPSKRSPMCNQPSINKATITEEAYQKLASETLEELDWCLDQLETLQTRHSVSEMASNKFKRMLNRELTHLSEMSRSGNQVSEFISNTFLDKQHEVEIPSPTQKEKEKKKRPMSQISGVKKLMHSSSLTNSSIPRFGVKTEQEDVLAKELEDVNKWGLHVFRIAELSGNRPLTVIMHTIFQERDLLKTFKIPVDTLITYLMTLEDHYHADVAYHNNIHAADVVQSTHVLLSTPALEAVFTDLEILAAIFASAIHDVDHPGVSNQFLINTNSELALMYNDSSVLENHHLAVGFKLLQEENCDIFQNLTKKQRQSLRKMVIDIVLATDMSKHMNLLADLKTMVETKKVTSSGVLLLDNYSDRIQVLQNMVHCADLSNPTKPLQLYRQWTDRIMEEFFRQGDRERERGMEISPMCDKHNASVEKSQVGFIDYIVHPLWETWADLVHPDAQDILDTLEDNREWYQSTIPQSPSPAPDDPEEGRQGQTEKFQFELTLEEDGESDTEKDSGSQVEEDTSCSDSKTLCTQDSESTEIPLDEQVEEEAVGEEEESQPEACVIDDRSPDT

Row | Compound | Activity [1] [equiv] | IC50 [3] [µM] | Papp at 10 h, 100 ug/ml [5] [×10⁻⁶ cm/s] | other results
1 | COc1ccc(C(=O)Nc2cc(Cl)c(O)c3ncccc23)cc1OC1CCCC1.Cl | 0.56 | 3.13 | – | Activity [2]: 70.2%; Activity [4]: Toxic
2 | COc1ccc(C(=O)Nc2ccc3cccc(O)c3n2)cc1OC1CCCC1 | 0.7 | 4.64 | 16.4 | –
3 | COc1ccc(NC(=O)c2ccc3cccc(O)c3n2)cc1OC1CCCC1 | 1.98 | 4.15 | – | –
4 | COc1ccc(C2CNC(=O)C2)cc1OC1CCCC1 (stereo not drawn) [ROLIPRAM] | 0.07 | – | 18.9 | Time [6]: 5.7 s; Activity [7]: 41.1%; Activity [8]: 25.7%; Activity [9]: 15.1 cm/s; Activity [10]: 16.5 cm; Activity [11]: Active; Activity [12]: 33.5%
5 | Oc1c(I)cc(Cl)c2cccnc12 [CLIOQUINOL] | 0.6 | – | 5.2 | Time [13]: 5.8 s; Activity [9]: 16 cm/s; Activity [14]: 19.7%; Activity [15]: 37.8%; Activity [16]: Active; K [17]: 0.0194 min⁻¹; Activity [18]: 18 cm; Activity [19]: 24.2%; half-life ([20]; liver microsomes): 35.8 min; Activity [21]: 66%; Activity [22]: Active; Activity [23]: Active
6 | COc1cc2c(cc1OC)C(=O)C(CC1CCN(Cc3ccccc3)CC1)C2 (stereo not drawn) [DONEPEZIL] | – | – | – | K [17]: 0.00917 min⁻¹; half-life ([20]; microsomes): 75.6 min
7 | COc1ccc(C(=O)Nc2cc(I)c(O)c3ncccc23)cc1OC1CCCC1.Cl | 1.01 | 0.597 | 5.86 | –
8 | COc1ccc(NC(=O)c2ccc3cccc(O)c3n2)cc1OC | 1.03 | 4.32 | – | –
9 | Cl.O=C(Nc1cc(Cl)c(O)c2ncccc12)c1ccc(OC(F)F)c(OCC2CC2)c1 | 0.74 | 3.83 | – | Activity [2]: 82%; Activity [4]: Toxic
10 | COc1ccc(NC(=O)c2ccc3c(Cl)cc(Cl)c(O)c3n2)cc1OC | 1.05 | 8.07 | – | –
11 | Cl.O=C(Nc1cc(I)c(O)c2ncccc12)c1ccc(OC(F)F)c(OCC2CC2)c1 | 0.69 | 0.426 | 7.05 | –
12 | COc1ccc(NC(=O)c2ccc3c(Cl)cc(Cl)c(O)c3n2)cc1OC1CCCC1 | 1.29 | 6.78 | – | –
13 | O=C(Nc1ccc2cccc(O)c2n1)c1ccc(OC(F)F)c(OCC2CC2)c1 | 0.34 | 4.06 | 15.8 | –
14 | COc1ccc(C(=O)Nc2ccc(O)c3ncccc23)cc1OC | 1.34 | 7.63 | – | –
15 | C[C@]12CC[C@H]3[C@@H](CCC4=CC(=O)CC[C@@]43C)[C@@H]1CC[C@@H]2O [TESTOSTERONE] | – | – | – | K [17]: 0.301 min⁻¹
16 | COc1ccc(C(=O)Nc2cc(I)c(O)c3ncccc23)cc1OC | 1.3 | 7.36 | – | –
